{
  "source": "ChEMBL document CHEMBL3576870",
  "about": "“Monanchosterols A and B, bioactive bicyclo[4.3.1]steroids from a Korean sponge Monanchora sp” (J Nat Prod, 2015)",
  "key": {"[1]": {"test_system": "RAW264.7", "assay": "Cytotoxicity against mouse RAW264.7 cells", "assay_type": "cell-based", "details": "for Activity: mouse, raw264.7"}, "[2]": {"test_system": "RAW264.7", "assay": "Antiinflammatory activity in mouse RAW264.7 cells assessed as inhibition of LPS-stimulated IL-6 mRNA expression at 10 uM after 24 hrs by RT-qPCR analysis relative to control", "assay_type": "functional", "details": "RAW264.7, 24 h", "procedure,_shortened": "(§1)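 RAW 264.7 cells grown in DMEM with 10% heat-inactivated FBS and 1% penicillin-streptomycin at 37 °C, 5% CO2. Plated at 3 × 10^5 cells/mL in six-well plates, left 24 h. Then given 0.1 μg/mL LPS with or without test compound (0.1–100 μM) for 24 h. mRNA quantified by RT-qPCR after RNA extraction, normalized to 18s mRNA and expressed as ratio to DMSO. SB203580 (10 μM) served as reference. Mean ± SD of three independent experiments.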"}, "[3]": {"test_system": "RAW264.7", "assay": "Antiinflammatory activity in mouse RAW264.7 cells assessed as inhibition of LPS-stimulated IL-6 mRNA expression after 24 hrs by RT-qPCR analysis", "assay_type": "functional, cell-based", "details": "for IC50: RAW264.7, 24 h", "procedure,_shortened": "as §1"}, "[4]": {"test_system": "RAW264.7", "assay": "Antiinflammatory activity in mouse RAW264.7 cells assessed as inhibition of LPS-stimulated TNF-alpha mRNA expression at 0.1 to 100 uM after 24 hrs by RT-qPCR analysis", "assay_type": "functional, cell-based", "procedure,_shortened": "as §1"}, "[5]": {"test_system": "RAW264.7", "assay": "Antiinflammatory activity in mouse RAW264.7 cells assessed as inhibition of LPS-stimulated COX-2 mRNA expression at 0.1 to 100 uM after 24 hrs by RT-qPCR analysis", "assay_type": "functional, cell-based", "procedure,_shortened": "as §1"}},
  "note": "Activity calls are given as the source filed them. The calls are words filed in the database; no cut-off is given here.",
  "data": [
    {"molecule": "CC(C)=CCC[C@@H](C)[C@H]1CC[C@H]2C3=C[C@@H](O)[C@H]4C(=O)[C@](C)(CC[C@@H]4O)[C@H]3CC[C@]12C", "values": [
      {"measurement": "IC50", "setting": "[1]; Mus musculus, RAW264.7", "result": 65, "unit": "µM"}
    ]},
    {"molecule": "C[S+]([O-])c1ccc(-c2nc(-c3ccc(F)cc3)c(-c3ccncc3)[nH]2)cc1", "note": "(centres undefined) [SB-203580]", "values": [
      {"measurement": "inhibition at 10 µM", "setting": "[2]", "result": 53, "unit": "%"}
    ]},
    {"molecule": "C=C(CC[C@@H](C)[C@H]1[C@H](O)C[C@H]2[C@@H]3CC=C4C[C@@H](O)CC[C@]4(C)[C@H]3CC[C@]12C)C(C)C", "values": [
      {"measurement": "Activity", "setting": "[1]", "result": "Non-toxic"},
      {"measurement": "inhibition at 10 µM", "setting": "[2]", "result": 67, "unit": "%"},
      {"measurement": "inhibition", "setting": "[3]", "result": "Dose-dependent effect"},
      {"measurement": "IC50", "setting": "[3]", "result": 5.2, "unit": "µM"},
      {"measurement": "inhibition", "setting": "[4]", "result": "inactive"},
      {"measurement": "inhibition", "setting": "[5]", "result": "inactive"}
    ]},
    {"molecule": "CC(=O)O[C@H]1CC[C@@]2(C)C(=O)[C@@H]1[C@H](O)C=C1[C@@H]3CC[C@H]([C@H](C)CCC=C(C)C)[C@@]3(C)CC[C@@H]12", "values": [
      {"measurement": "Activity", "setting": "[1]", "result": "Non-toxic"},
      {"measurement": "inhibition at 10 µM", "setting": "[2]", "result": 69, "unit": "%"},
      {"measurement": "inhibition", "setting": "[3]", "result": "Dose-dependent effect"},
      {"measurement": "IC50", "setting": "[3]", "result": 5, "unit": "µM"},
      {"measurement": "inhibition", "setting": "[4]", "result": "inactive"},
      {"measurement": "inhibition", "setting": "[5]", "result": "inactive"}
    ]}
  ]
}
